Assay results taken from ChEMBL document CHEMBL5380838, “Novel Aryl Sulfonamide Derivatives as NLRP3 Inflammasome Inhibitors for the Potential Treatment of Cancer” (J Med Chem, 2023).
Calls of active or inactive are those of the source. No cut-off for these calls is given here.

Assays:
[1] = Half life in C57BL/6 mouse at 25 mg/kg, ip measured for 0.083 to 24 hrs by LC-MS/MS analysis; type: ADME, organism-based; conditions: in vivo, time 0.083-24 hrs
In short: (§1)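 Female C57BL/6 mice, 8 weeks old, 25–30 g, given a single IP dose of 25 mg/kg. Sampling at 5 and 20 min and 1, 2, 3, 6, 8 and 24 h, 3 mice per timepoint; Li-heparin plasma from the cava vein. ACN/MeOH precipitation with diclofenac internal standard, then LC-MS/MS in ESI(−) MRM mode, range 1–2000 ng/mL. Noncompartmental analysis, linear trapezoidal AUC.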

Mus musculus [2] = assay: Antiinflammatory activity in LPS-induced C57BL/6 mouse assessed as reduction in IL-1beta production in peritoneal exudate at 25 mg/kg, ip pretreated for 30 mins followed by LPS induction measured after 4 hrs by ELISA method; type: functional, organism-based; conditions: time 4.5 hrs
In short: (§2)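 C57BL/6 mice given inhibitor 25 mg/kg IP (vehicle DMSO) 30 min before IP LPS 1 mg/kg; after 4 h, peritoneal exudate and blood collected, plasma from centrifugation 1000g 15 min 4 °C; IL-1β measured by ELISA; mean ± SEM of three independent experiments.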

[3] = Tlast in C57BL/6 mouse at 25 mg/kg, ip measured for 0.083 to 24 hrs by LC-MS/MS analysis; type: ADME, organism-based; conditions: in vivo, time 0.083-24 hrs; in short: as §1
[4] = Cmax in C57BL/6 mouse at 25 mg/kg, ip measured for 0.083 to 24 hrs by LC-MS/MS analysis; type: ADME, organism-based; design: time upper 24 hrs, dose 25 mg/kg, time lower 0.083 hrs, route ip; conditions: in vivo; in short: as §1
[5] = Metabolic stability in human liver microsomes assessed as half life measured per mg protein at 1 uM measured upto 60 mins by LC-MS/MS analysis; type: ADME, Microsome
In short: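 Pooled human or CD-1 male mouse liver microsomes at 0.5 mg/mL with test compound 1 µM in 50 mM phosphate pH 7.4 and 3 mM MgCl2, preincubated 10 min at 37 °C. Percent parent remaining vs 0 min measured by LC-MS/MS. Cli = k/microsomal conc. × 1000; mean ± SD, n = 2.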

THP-1 = assay: Suppression of pro-IL-1beta expression in LPS-treated human THP-1 cells at 1 to 1000 nM incubated for 30 mins followed by ATP stimulation for 1 hr […]; type: functional, cell-based; conditions: dose 1-1000 nM, time 90.0 min
Mus musculus [6] = assay: Antiinflammatory activity in LPS-induced C57BL/6 mouse assessed as reduction in IL-1beta production in plasma at 25 mg/kg, ip pretreated for 30 mins followed by LPS induction measured after 4 hrs by ELISA method; type: functional, organism-based; conditions: time 4.5 hrs; in short: as §2
[7] = AUC in C57BL/6 mouse at 25 mg/kg, ip measured for 0.083 to 24 hrs by LC-MS/MS analysis; conditions: in vivo
BMDM = assay: Effect on NLRP3-ASC interaction in LPS-treated mouse BMDM cells at 1 uM incubated for 30 mins followed by ATP stimulation for 1 hr by co-immunoprecipitation based Western blot analysis; type: functional, cell-based; conditions: time 90.0 min
In short: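 BMDMs (1 × 10^7) primed with LPS 2 h, treated 1 µM compound 30 min, then ATP 1 h; lysed in HEPES/NaCl/glycerol/EDTA/0.5% Triton buffer with protease/phosphatase inhibitors; NLRP3–ASC co-immunoprecipitation, bait eluted in Laemmli buffer, western blot; representative of three independent experiments.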

B16-F10 = assay: Antiproliferative activity against LPS-treated mouse B16-F10 cells co-cultured with mouse peritoneal macrophages assessed as decrease in cell growth at 1 uM incubated for 30 mins followed by ATP stimulation for 1 hr measured after 48 hrs by cell counting method; type: functional, cell-based; conditions: time 49.5 hrs
In short: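 Transwell co-culture (0.4 µm pores), 48 h: peritoneal macrophages from C57BL/6 mice (2 × 10^5, lower well) primed with LPS 1 µg/mL 2 h, then DMSO or compound 1 µM 30 min, then ATP 1 h; B16-F10 cells (2 × 10^3) in upper insert; tumor cells removed after 48 h and counted by image-based cytometer.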

half-life [1]: 9.5 h
Tlast [3]: 24 h
Cmax [4]: 1670 ng/mL
half-life at 1 µM [5]: 0.508 h
AUC [7]: 3880 ng/mL.hr
SMILES: CC(C)[C@H](NS(=O)(=O)c1ccc([N+](=O)[O-])cc1)C(=O)Nc1c2c(cc3c1CCC3)CCC2
Activity (Mus musculus [2]): Active
Activity (THP-1): inactive
Activity (Mus musculus [6]): Active
Activity (BMDM): inactive
Activity (B16-F10): Active
